The text below walks through data of ChEMBL document CHEMBL1137269, “Identification of substituted 4-aminopiperidines and 3-aminopyrrolidines as potent MCH-R1 antagonists for the treatment of obesity” (Bioorg Med Chem Lett, 2006).

Molecules are shown by their SMILES. Where only a bound is given, the exact number is not on record here.

T1 sequence (Q99705 whole entry): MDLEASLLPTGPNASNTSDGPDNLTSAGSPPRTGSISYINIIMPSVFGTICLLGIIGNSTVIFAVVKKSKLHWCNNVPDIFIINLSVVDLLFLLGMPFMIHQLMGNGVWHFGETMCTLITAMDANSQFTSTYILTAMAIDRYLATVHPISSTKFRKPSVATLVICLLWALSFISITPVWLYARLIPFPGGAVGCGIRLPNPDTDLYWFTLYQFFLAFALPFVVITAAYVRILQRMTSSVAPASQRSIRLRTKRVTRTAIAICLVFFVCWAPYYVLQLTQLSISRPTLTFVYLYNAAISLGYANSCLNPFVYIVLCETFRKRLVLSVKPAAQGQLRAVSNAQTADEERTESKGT

The first test concerns the target T1, Melanin-concentrating hormone receptor 1 (Homo sapiens, UniProt Q99705). As to the kind of experiment: Binding activity against human MCH-R1. An outline of the steps: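 Whole-cell competition binding in HEK-293 cells overexpressing MCH-R1 (SLC-1). Cells were incubated with varying compound concentrations plus 25 nM europium-labelled MCH, then washed free of unbound label, and residual bound europium-MCH was quantified. Non-specific binding was defined with unlabelled MCH. Values are means of at least two experiments unless indicated otherwise.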
One may read the Ki as a dissociation constant, usually derived from enzyme kinetics or from competition with a known ligand. In the case of `COc1cc(OC)cc(C(=O)NC2CCN(C/C=C/c3ccccc3)CC2)c1`, the Ki was 12 nM.
On the same count and under the same terms, then `COc1cc(OC)cc(C(=O)NC2CCN(Cc3ccc4ccccc4n3)CC2)c1`, with 625 nM.
Still for that read-out and setting: to `COc1cc(C(=O)NC2CCN(Cc3ccc4ccccc4c3)CC2)cc(OC)c1OC` belongs 286 nM; to `COc1cc(OC)cc(C(=O)NC2CCN(CC[C@H](O)c3ccccc3)CC2)c1`, 505 nM.
The molecule `COc1cc(OC)cc(C(=O)NC2CCN(Cc3ccc(Cl)c(Cl)c3)CC2)c1` showed a Ki of 205 nM.
For the molecule `COc1cc(OC)cc(C(=O)NC2CCN(CC3CCc4ccccc4C3)CC2)c1` (centres undefined), the inhibitory constant (Ki) came out at 136 nM.
In turn, `COc1cc(OC)cc(C(=O)NC2CC(C)(C)N(Cc3ccc4ccccc4c3)C(C)(C)C2)c1` gave an inhibition constant Ki greater than 100000 nM.
Molecule `COc1cc(OC)cc(C(=O)N[C@@H]2CCN(Cc3ccc4ccccc4c3)C2)c1` had a Ki of 7 nM.
In the case of `O=C(NC1CCN(Cc2ccc3ccccc3c2)CC1)c1cc(F)cc(F)c1`, the Ki was determined as 65 nM.
As to `O=C(NC1CCN(Cc2ccc3ccccc3c2)CC1)c1ccc(F)c(F)c1`, the inhibition constant Ki was 18 nM.
On the same count and under the same terms, then `COc1cc(OC)cc(C(=O)N[C@@H]2CCN(C/C=C/c3ccccc3)C2)c1`, with 17 nM; and `O=C(NCc1ccc(F)c(F)c1)[C@@H]1[C@@H]2CN(Cc3ccc4ccccc4c3)C[C@@H]21`, with greater than 100000 nM; and `COc1cc(OC)cc(C(=O)N(C)C2CCN(Cc3ccc4ccccc4c3)CC2)c1`, with 169 nM.
The molecule `COc1cc(OC)cc(C(=O)N[C@@H]2CCN(Cc3ccc4ccccc4c3)C[C@@H]2C)c1` showed a Ki of 170 nM.
Regarding `COc1cc(OC)cc(C(=O)N[C@@H]2CCN(C(C)c3ccc4ccccc4c3)C2)c1` (some centres undefined), affinity was put at a Ki of 12 nM.
Regarding `O=C(NC1CCN(Cc2ccc3ccccc3c2)CC1)c1ccc(F)cc1`, the Ki was found to be 36 nM.
Consider `COc1cc(OC)cc(C(=O)NC2CCN(Cc3ccc4cc(OC)ccc4c3)CC2)c1`, for which the inhibition constant Ki was found to be 99 nM.
Regarding `CN(C)c1cccc(C(=O)NC2CCN(Cc3ccc4ccccc4c3)CC2)c1`, the inhibition constant (Ki) turned out to be 125 nM.
Consider `O=C(NC1CCN(Cc2ccc3ccccc3c2)CC1)c1ccccc1`, for which the Ki came out at 347 nM.
The same measure, in the same setting: to `COc1cc(OC)cc(C(=O)NC2CCN(Cc3ccc4cc(F)ccc4c3)CC2)c1` belongs 32 nM; to `O=C(NC1CCN(Cc2ccc3cc(F)ccc3c2)CC1)c1ccccc1`, 125 nM; to `COc1cc(OC)cc(C(=O)NCCCNCc2ccc3ccccc3c2)c1`, greater than 100000 nM.
Still for that read-out and setting: to `COc1cc(OC)cc(C(=O)NC2CCN(C(C)c3ccc4ccccc4c3)CC2)c1` (centres undefined) belongs 25 nM.
Molecule `COc1cc(C(=O)NC2CCN(Cc3ccc4ccccc4c3)CC2)ccc1F` registered an inhibitory constant (Ki) of 13 nM.
Molecule `COc1cc(OC)cc(C(=O)NC2CCN(CCCc3ccccc3)CC2)c1` had a Ki greater than 100000 nM.
In the case of `COc1cc(OC)cc(C(=O)NC2CCN(Cc3ccc4ccccc4c3)CC2)c1`, affinity was put at a Ki of 27 nM.
Still for that read-out and setting: to `COc1cc(OC)cc(C(=O)N[C@H]2CCN(Cc3ccc4ccccc4c3)C2)c1` belongs 484 nM; to `O=C(NCc1ccc(F)c(F)c1)[C@H]1[C@@H]2CN(Cc3ccc4ccccc4c3)C[C@@H]21`, 40 nM; to `COc1cccc(C(=O)N[C@@H]2CCN(Cc3ccc4ccccc4c3)C2)c1`, 67 nM.
As to `COc1cc(OC)cc(C(=O)N[C@@H]2CCN(Cc3ccccc3)C2)c1`, the affinity corresponds to a Ki of 8070 nM.
Same read-out and setting: then `CCOc1cc(OCC)cc(C(=O)NC2CCN(Cc3ccc4ccccc4c3)CC2)c1`, with 56 nM; and `COc1cc(OC)cc(C(=O)N[C@@H]2CCN(C(C)/C=C/c3ccccc3)C2)c1` (some centres undefined), with 23 nM; and `COc1cc(OC)cc(C(=O)NC2CCN(Cc3ccccc3)CC2)c1`, with 302 nM.
`COc1cc(OC)cc(C(=O)NC2(C)CCN(Cc3ccc4ccccc4c3)CC2)c1` yielded an inhibition constant Ki of 86 nM.
For the molecule `O=C(NC1CCN(Cc2ccc3ccccc3c2)CC1)c1cc(F)c(F)c(F)c1`, affinity was put at a Ki of 9 nM.
In turn, `O=C(NC1CCN(Cc2ccc3ccccc3c2)CC1)c1cccc(O)c1` came in with an inhibitory constant (Ki) of 570 nM.
Same read-out and setting: to `COc1cc(OC)cc(C(=O)N[C@@H]2CCN(Cc3ccc4ccccc4c3)C[C@H]2C)c1` belongs 133 nM; to `O=C(NC1CCN(Cc2ccc3ccccc3c2)CC1)c1ccc(Cl)cc1`, 232 nM; to `COc1cc(OC)cc(C(=O)NC2CCN(Cc3cc4ccccc4n3C)CC2)c1`, 142 nM.
Same read-out and setting: then `COc1cc(C(=O)N[C@@H]2CCN(Cc3ccc4ccccc4c3)C2)ccc1F`, with 62 nM; and `COc1cc(OC)cc(C(=O)NC2CCCN(Cc3ccc4ccccc4c3)C2)c1` (centres undefined), with greater than 100000 nM; and `COc1ccc(C(=O)NC2CCN(Cc3ccc4ccccc4c3)CC2)cc1OC`, with 1000 nM.
Take `COc1cccc(C(=O)NC2CCN(Cc3ccc4ccccc4c3)CC2)c1`: affinity was put at a Ki of 29 nM.

A further test concerns the target T1, Melanin-concentrating hormone receptor 1. Kind of test: Inhibition of MCH-mediated calcium release by CHO cells expressing human MCH-R1. It counts as functional, cell-based.
A word on the IC50: it is the concentration that gives 50% inhibition. For the molecule `COc1cc(OC)cc(C(=O)N[C@@H]2CCN(Cc3ccc4ccccc4c3)C2)c1`, the concentration for half-maximal inhibition (IC50) came to 18 nM.
On to `O=C(NC1CCN(Cc2ccc3ccccc3c2)CC1)c1ccc(F)c(F)c1`, for which the concentration for half-maximal inhibition (IC50) is 52 nM.
`COc1cc(OC)cc(C(=O)N[C@@H]2CCN(C/C=C/c3ccccc3)C2)c1`: the concentration for half-maximal inhibition (IC50) is 42 nM.
With `O=C(NC1CCN(Cc2ccc3ccccc3c2)CC1)c1ccccc1`, the IC50 worked out at 948 nM.
Consider `O=C(NC1CCN(Cc2ccc3cc(F)ccc3c2)CC1)c1ccccc1`, for which the IC50 was determined as 109 nM.
In the case of `COc1cc(OC)cc(C(=O)NC2CCN(Cc3ccc4ccccc4c3)CC2)c1`, the IC50 came out at 62 nM.
